In ChEMBL document CHEMBL2429730, “C23 steroids from the venom of Bufo bufo gargarizans” (J Nat Prod, 2013) one finds IC50, viability and inhibition data, which are given here for 11 compounds.

For one series, the system named is A549. The experiment in a line: Cytotoxicity against human A549 cells after 24 hrs by MTT assay. The class given is functional, cell-based. The following applies: A549, 24 h.
A short description of series [1]: Cytotoxicity against KM mouse splenic lymphocytes. The following applies: Splenic lymphocyte.
A further series relates to HepG2. In words: Cytotoxicity against human HepG2 cells after 24 hrs by MTT assay. As to conditions: HepG2, 24 h. It counts as functional, cell-based.
The nature of series [2]: Cytotoxicity against KM mouse splenic lymphocytes assessed as cell viability at 5 uM. More on the design: species or system Splenic lymphocyte. The following applies: read-out: Activity. In outline: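 Spleens from KM mice were homogenized in PBS and centrifuged. The pellet was red-cell-lysed for 5 min (Tris-base 2.6 g/L, NH4Cl 7.47 g/L, pH 7.2), then passed through a 300-mesh sieve. The resulting lymphocytes were tested by MTT assay, and survival rate was scored at 5 μM.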

The nature of series [3]: Inhibition of Na(+)/K(+) ATPase in pig cerebral cortex assessed as release of inorganic phosphate after 15 mins by colorimetric method.
The species named for the next series is Sus scrofa. The experiment in a line: Inhibition of Na(+)/K(+) ATPase in pig cerebral cortex assessed as release of inorganic phosphate at 50 uM after 15 mins by colorimetric method. The class given is tissue-based.

Calls of active or inactive are those of the source. The calls are words filed in the database; no cut-off is given here. Some results are limits rather than exact numbers.

As usually defined, the IC50 is the midpoint of a concentration-inhibition curve.

Turning to `C[C@]12CC[C@H](O)C[C@H]1CC[C@@H]1[C@@H]2CC[C@]2(C)[C@@H](c3ccc(=O)oc3)C[C@H]3O[C@]132` [BUFOGENIN], the IC50 in the series on A549 is above 100 µM; in series [1] it was above 100 µM; with HepG2 it was 43.3 µM.
Regarding `C[C@]12CC[C@H](O)C[C@H]1CC[C@@H]1[C@@H]2CC[C@]2(C)[C@@H](c3ccc(=O)oc3)CC[C@]12O` [BUFALIN], the half-inhibitory concentration (IC50) with A549 worked out at 0.6 µM; in the series on HepG2 it was 0.6 µM; in series [3], 0.011 µM. Also, the viability at 5 µM in series [2] turned out to be 100%.
Consider `C/C=C(\C=O)[C@H]1[C@@H](OC(C)=O)[C@H]2O[C@]23[C@@H]2CC[C@@H]4C[C@@H](O)CC[C@]4(C)[C@H]2CC[C@]13C`, for which the IC50 in the series on A549 was 45.6 µM; in series [1], above 100 µM; in the series on HepG2, above 26.8 µM.
Regarding `C[C@]12CC[C@H](O)C[C@@]1(O)CC[C@@H]1[C@@H]2CC[C@]2(C)[C@@H](c3ccc(=O)oc3)CC[C@]12O` [TELOCINOBUFAGIN], the values for the IC50 in the series with A549 and in the series with HepG2 were 3 µM and 2.4 µM, respectively. Moreover, the viability at 5 µM in series [2] is 100%.
As for `COC(=O)CCC(=O)C1=CC=C2[C@@H]3CC[C@@H]4C[C@@H](O)CC[C@]4(C)[C@H]3CC[C@]12C`, the IC50 (in the series with A549; in series [1]; in the series on HepG2) was above 100 µM in each case. Moreover, the inhibition result in the series listed under Sus scrofa was “inactive”.
In the case of `CC(=O)O[C@H]1[C@H]2O[C@]23[C@@H]2CC[C@@H]4C[C@@H](O)CC[C@]4(C)[C@H]2CC[C@]3(C)[C@H]1c1ccc(=O)oc1` [CINOBUFAGIN], the IC50 was determined as 6.5 µM with A549 and 5.5 µM with HepG2. Moreover, the viability at 5 µM in series [2] is 100%.
On to `COc1cccc2c1C(=O)c1c(O)c3c(c(O)c1C2=O)C[C@@](O)(C(=O)CO)C[C@@H]3O[C@H]1C[C@H](N)[C@H](O)[C@H](C)O1` [DOXORUBICIN], for which the IC50 in the series on A549 stood at 0.1 µM.
As for `C=CC1=CO[C@]23C[C@H](OC(C)=O)[C@H]1[C@@]2(C)CC[C@H]1[C@H]3CC[C@@H]2C[C@@H](O)CC[C@@]21C`, the IC50 in the series on A549 is above 100 µM; in series [1] it was above 100 µM; in the series on HepG2, 64.8 µM.
Turning to `CC(=O)O[C@H]1C[C@]2(O)[C@@H]3CC[C@@H]4C[C@@H](O)CC[C@]4(C)[C@H]3CC[C@]2(C)[C@H]1c1ccc(=O)oc1` [BUFOTALIN], the IC50 in the series on A549 was determined as 0.9 µM; with HepG2, 0.5 µM. Further, in series [2], the viability at 5 µM stood at 100%.
For `C=CC1=CO[C@]23CC[C@H]1[C@@]2(C)CC[C@H]1[C@H]3CC[C@]2(O)C[C@@H](O)CC[C@]12C`, the IC50 in the series on A549 is above 100 µM; in series [1] it was 79.4 µM; in the series on HepG2, 68.7 µM. Besides, the inhibition result in the series filed under Sus scrofa was “inactive”.
As to `C[C@@H]1O[C@@]12[C@@H]1O[C@@H]3C[C@H]2[C@@]2(C)CC[C@H]4[C@@H](CC[C@@H]5C[C@@H](O)CC[C@@]54C)[C@@]32O1`, the IC50 (with A549; in series [1]; in the series with HepG2) was above 100 µM throughout.
